# Experimental data collected from several papers.
# Target: Peroxisome proliferator-activated receptor alpha (PPARA, Homo sapiens, UniProt Q07869)
# Sequence (Q07869 1-468, as in one of the studies): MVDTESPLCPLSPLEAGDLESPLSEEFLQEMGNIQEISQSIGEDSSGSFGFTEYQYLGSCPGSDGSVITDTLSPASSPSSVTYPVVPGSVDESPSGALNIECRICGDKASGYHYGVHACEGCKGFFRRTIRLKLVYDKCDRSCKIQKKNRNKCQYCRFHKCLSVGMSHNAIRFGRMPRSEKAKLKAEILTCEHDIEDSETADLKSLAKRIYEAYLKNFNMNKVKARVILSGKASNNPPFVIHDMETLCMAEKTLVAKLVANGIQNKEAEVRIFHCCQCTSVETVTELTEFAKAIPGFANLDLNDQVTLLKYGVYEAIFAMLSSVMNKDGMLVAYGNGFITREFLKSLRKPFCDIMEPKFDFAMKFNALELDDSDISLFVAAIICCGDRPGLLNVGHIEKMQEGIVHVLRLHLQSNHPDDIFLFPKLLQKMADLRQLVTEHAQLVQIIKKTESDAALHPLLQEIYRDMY
Structure (SMILES),test,quantity,result
CC(C)(Oc1ccc(C(=O)c2ccc(Cl)cc2)cc1)C(=O)O,"reporter gene, agonist, luciferase",EC50,47.1 µM
O=C(Nc1ccc(CCF)cc1)c1cc([N+](=O)[O-])ccc1Cl,"enzyme activity in cells, inhibitor",IC50,> 2 µM
C=CCc1ccc(O)c(-c2cc(CC=C)ccc2O)c1,"ligand displacement, TR-FRET",Ki,3.38 µM
O=C(Nc1ccc(OCCF)cc1)c1cc([N+](=O)[O-])ccc1Cl,"enzyme activity in cells, inhibitor",IC50,> 2 µM
Cc1ccc(C)c(OCCCC(C)(C)C(=O)O)c1,"reporter gene, agonist, luciferase",EC50,201 µM
CC1(C)C=Cc2c(cc3oc(-c4ccccc4)c(O)c(=O)c3c2O)O1,"ligand displacement, TR-FRET",Ki,3.3 µM
O=C(Nc1ccc(Oc2ncccn2)cc1C(=O)O)c1ccc(Cl)cc1Cl,"ligand displacement, TR-FRET",IC50,11.9 µM
C=CCc1ccc(O)c(-c2ccc(O)c(CC=C)c2)c1,"ligand displacement, TR-FRET",Ki,4.6 µM
Cc1c(C)n(Cc2ccc(-c3ccccc3C(=O)O)cc2)c2ccc(C(=O)N[C@@H](C)c3ccc(C(C)(C)C)cc3)cc12,"ligand displacement, TR-FRET",Ki,0.594 µM
CCCCCC#CCC#CCC#CCC#CCCCC(=O)O,"reporter gene, agonist, luciferase",EC50,0.99 µM
